Source: ChEMBL document CHEMBL4138048, “Synthesis of substituted 2H-benzo[e]indazole-9-carboxylate as a potent antihyperglycemic agent that may act through IRS-1, Akt and GSK-3β pathways” (Medchemcomm, 2017)
Active and inactive are the calls of the source. No cut-off for these calls is given here.

Test system: L6
Experiment: Stimulation of [3H]2-deoxyglucose uptake in rat L6 cells at 10 uM incubated for 16 hrs by scintillation counting method
Type: functional, cell-based
Procedure, shortened: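 L6 myotubes incubated with the compound […]; insulin at 100 nM for 20 min served as the positive control. Uptake of ³H-2-deoxyglucose measured and expressed as fold stimulation relative to the control condition.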

With COC(=O)c1c(SC)cc(-c2cccs2)c2c1-c1cn(-c3ccccc3)nc1CC2 the Activity was “inactive”.
